In the assay the test system is HT-29. Description: Inhibition of side population in human HT-29 cells at 100 uM after 90 mins using vybrant dyecycle violet staining by FACS analysis. The class given is functional. The settings on record: HT-29, 1.5 h. The method, boiled down:
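HT-29 cells were stained in medium with Vybrant DyeCycle Violet for 90 min at 37 °C, centrifuged and washed with medium. Side-population cells were identified by flow cytometry histograms. The reference control was verapamil, which blocks the transporter responsible for dye exclusion. Results are % side-population inhibition ± SD.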

Consider `COc1ccc(CCN(C)CCCC(C#N)(c2ccc(OC)c(OC)c2)C(C)C)cc1OC` (stereo unspecified), for which the inhibition at 100 µM amounted to 95%.

The record behind these values is ChEMBL document CHEMBL3085637, “Synthesis and anticancer potential of certain novel 2-oxo-N'-(2-oxoindolin-3-ylidene)-2H-chromene-3-carbohydrazides” (Eur J Med Chem, 2013).
